Reference: ChEMBL document CHEMBL3739352, “Anticonvulsant activity, crystal structures, and preliminary safety evaluation of N-trans-cinnamoyl derivatives of selected (un)modified aminoalkanols” (Eur J Med Chem, 2016)
Calls of active or inactive are those of the source. The rule behind the calls is not given here.

Key:
[1] = test system: Salmonella typhimurium; assay: Mutagenicity in Salmonella typhimurium TA1535 assessed as assessed as mutagenic index at 500 ug/plate by Ames test; format: toxicity, organism-based; conditions: salmonella enterica subsp. enterica serovar typhimurium
[2] = test system: Salmonella typhimurium; assay: Mutagenicity in Salmonella typhimurium TA98 assessed as number of revertants at 100 ug/plate by Ames test (reference value: 23 +/- 3); format: toxicity, organism-based; conditions: salmonella enterica subsp. enterica serovar typhimurium
[3] = test system: Salmonella typhimurium; assay: Mutagenicity in Salmonella typhimurium TA1535 assessed as number of revertants at 100 ug/plate by Ames test (reference value: 10 +/- 3); format: toxicity, organism-based; conditions: salmonella enterica subsp. enterica serovar typhimurium
[4] = test system: Salmonella typhimurium; assay: Mutagenicity in Salmonella typhimurium TA98 assessed as mutagenic index at 4 ug/plate by Ames test; format: toxicity, organism-based; conditions: salmonella enterica subsp. enterica serovar typhimurium
[5] = test system: Mus musculus; assay: Anticonvulsant activity in albino Carworth Farms No.1 mouse assessed as protection against maximal electroshock-induced seizures at 300 mg/kg, ip after 0.5 hrs; format: functional, organism-based
Outline: (§1)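 Mouse i.p. screen in Carworth Farms No.1 albino mice at 30, 100 or 300 mg/kg in 0.5% methylcellulose. Testing was at 0.5 and 4 h after injection, by maximal electroshock or by subcutaneous pentetrazol challenge. Scoring was number protected / number used.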

[6] = test system: Mus musculus; assay: Anticonvulsant activity in albino Carworth Farms No.1 mouse assessed as protection against maximal electroshock-induced seizures at 300 mg/kg, ip after 4 hrs; format: functional, organism-based; outline: as §1
[7] = test system: Salmonella typhimurium; assay: Mutagenicity in Salmonella typhimurium TA100 assessed as mutagenic index at 20 ug/plate by Ames test; format: toxicity, organism-based; conditions: salmonella enterica subsp. enterica serovar typhimurium
Outline: (§2)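 Ames preincubation test. Strain culture was grown 12 h at 37 °C in nutrient broth, then mixed with compound in DMSO (final 4, 20, 100, 500, 1000 per plate) and buffer in top agar with trace histidine. This was plated on glucose minimal agar for 48 h at 37 °C. Mutagenic index = revertants with compound / DMSO control revertants, from three independent repeats.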

[8] = Lipophilicity of the compound using 90% methanol in water at 1 mg/ml by RT-TLC analysis; format: physicochemical; conditions: buffer
Outline: (§3)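 Reversed-phase TLC with a methanol–water mobile phase at the stated methanol content (v/v). Compounds were spotted from 1 mg/mL methanol solutions after 1 h chamber saturation and located under UV light. Rf was measured and RM = log(1/Rf − 1) calculated.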

[9] = test system: Salmonella typhimurium; assay: Mutagenicity in Salmonella typhimurium TA100 assessed as mutagenic index at 500 ug/plate by Ames test; format: toxicity, organism-based; conditions: salmonella enterica subsp. enterica serovar typhimurium; outline: as §2
[10] = test system: Mus musculus; assay: Anticonvulsant activity in albino Carworth Farms No.1 mouse assessed as protection against subcutaneous dosed pentetrazol-induced seizures at 30 mg/kg, ip after 4 hrs; format: functional, organism-based; outline: as §1
[11] = test system: Salmonella typhimurium; assay: Mutagenicity in Salmonella typhimurium TA100 assessed as assessed as mutagenic index at 1000 ug/plate by Ames test; format: toxicity, organism-based; conditions: salmonella enterica subsp. enterica serovar typhimurium; outline: as §2
[12] = test system: Salmonella typhimurium; assay: Mutagenicity in Salmonella typhimurium TA98 assessed as number of revertants at 20 ug/plate by Ames test (reference value: 23 +/- 3); format: toxicity, organism-based; conditions: salmonella enterica subsp. enterica serovar typhimurium
[13] = test system: Mus musculus; assay: Neurotoxicity in albino Carworth Farms No.1 mouse at 100 mg/kg, ip after 4 hrs by rotarod test; format: toxicity, organism-based; conditions: in vivo
Outline: (§4)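 Mice (albino Carworth Farms No.1) were dosed i.p. at 30, 100 or 300 mg/kg in 0.5% methylcellulose. They were tested 0.5 and 4 h later on a 1-inch knurled rod rotating at 6 rpm. Neurotoxicity was scored if a mouse could not stay on the rod for at least 1 min in each of three trials. Results are given as animals toxic/animals tested, with deaths noted.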

[14] = test system: Mus musculus; assay: Anticonvulsant activity in albino Carworth Farms No.1 mouse assessed as protection against subcutaneous dosed pentetrazol-induced seizures at 300 mg/kg, ip after 4 hrs; format: functional, organism-based; outline: as §1
[15] = test system: Salmonella typhimurium; assay: Mutagenicity in Salmonella typhimurium TA1535 assessed assessed as mutagenic index at 100 ug/plate by Ames test; format: toxicity, organism-based; conditions: salmonella enterica subsp. enterica serovar typhimurium
[16] = test system: Salmonella typhimurium; assay: Mutagenicity in Salmonella typhimurium TA1535 assessed as assessed as mutagenic index at 20 ug/plate by Ames test; format: toxicity, organism-based; conditions: salmonella enterica subsp. enterica serovar typhimurium; outline: as §2
[17] = test system: Mus musculus; assay: Anticonvulsant activity in albino Carworth Farms No.1 mouse assessed as protection against subcutaneous dosed pentetrazol-induced seizures at 30 mg/kg, ip after 0.5 hrs; format: functional, organism-based; outline: as §1
[18] = test system: Mus musculus; assay: Neurotoxicity in albino Carworth Farms No.1 mouse at 30 mg/kg, ip after 4 hrs by rotarod test; format: toxicity, organism-based; conditions: in vivo; outline: as §4
[19] = Lipophilicity of the compound using 95% methanol in water at 1 mg/ml by RT-TLC analysis; format: physicochemical; conditions: buffer; outline: as §3
[20] = test system: Mus musculus; assay: Neurotoxicity in albino Carworth Farms No.1 mouse at 300 mg/kg, ip after 0.5 hrs by rotarod test; format: toxicity, organism-based; conditions: in vivo; outline: as §4
[21] = test system: HepG2; assay: Cytotoxicity against human HepG2 cells assessed as change in cell morphology after 48 hrs by inverted microscopic analysis; format: cell-based; conditions: hepg2, 48 h
Outline: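 HepG2 cells in EMEM with 10% FBS and antibiotics were seeded at 5 × 10⁴ cells/cm². After 24 h the medium was replaced with fresh medium with or without compound. After 48 h, cells were imaged under interference modulation contrast at 37 °C, 5% CO₂.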

[22] = in vitro; conditions: human, HepG2 cells
[23] = Neurotoxicity in ip dosed albino Carworth Farms No.1 mouse after 0.25 hrs by rotarod test; format: toxicity, organism-based; conditions: in vivo
[24] = Hepatotoxicity against human HepG2 cells assessed as cell viability at 10 uM after 24 hrs by MTT assay relative to control; format: toxicity, cell-based; conditions: read-out: Activity
Outline: (§5)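 HepG2 cells (EMEM, 10% FBS, 37 °C, 5% CO₂) were seeded at 1 × 10⁴ per well and cultured overnight. They were then exposed to increasing compound concentrations for 24 h. MTT reagent was added for 3 h and formazan crystals dissolved before reading. Data are mean ± SD of at least three independent experiments, relative to untreated control.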

[25] = Hepatotoxicity against human HepG2 cells assessed as cell viability at 50 uM after 24 hrs by MTT assay relative to control
[26] = Hepatotoxicity against human HepG2 cells assessed as cell viability at 25 uM after 24 hrs by MTT assay relative to control; format: toxicity, cell-based; conditions: read-out: Activity; outline: as §5
[27] = test system: Rattus norvegicus; assay: Anticonvulsant activity in Sprague-Dawley rat assessed as protection against maximal electroshock-induced seizures at 30 mg/kg, po after 0.5 hrs; format: functional, organism-based
Outline: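 Sprague-Dawley rats were given 30 mg/kg p.o. in 0.5% methylcellulose. Maximal electroshock was applied at 0.25, 0.5, 1.0, 2.0 and 4 h after dosing. Results are reported as number of rats protected / number tested.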

[28] = test system: Rattus norvegicus; assay: Neurotoxicity in Sprague-Dawley rat at 30 mg/kg, po after 2 hrs; format: toxicity, organism-based; conditions: in vivo
Outline: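 Sprague-Dawley rats were given 30 mg/kg orally in 0.5% methylcellulose. Neurotoxicity was checked at 0.25, 0.5, 1.0, 2.0 and 4 h after dosing. Results are given as number of rats showing neurotoxicity/number tested.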

[29] = test system: Mus musculus; assay: Anticonvulsant activity in albino Carworth Farms No.1 mouse assessed as protection against 6-Hz electroshock-induced seizures at 100 mg/kg, ip after 4 hrs; format: functional, organism-based
Outline: (§6)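 Carworth Farms No.1 albino mice were dosed i.p. at 100 mg/kg (0.5% methylcellulose solution or suspension). 6-Hz seizures were induced at 32 mA at 0.25, 0.5, 1.0, 2.0 and 4 h after injection. Results are given as animals protected / animals tested.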

[30] = test system: Mus musculus; assay: Anticonvulsant activity in albino Carworth Farms No.1 mouse assessed as protection against 6-Hz electroshock-induced seizures at 100 mg/kg, ip after 2 hrs; format: functional, organism-based; outline: as §6
[31] = in vitro; conditions: human, HepG2 cells; remark: listed apart in the source

Row | SMILES | Rm [8] | Rm [19] | Activity_index [1] | Activity [2] | Activity [3] | Activity_index [4] | Activity [5] | Activity [6] | Activity_index [7] | Activity_index [9] | Activity [10] | Activity_index [11] | Activity [12] | Activity [13] | Activity [14] | Activity_index [15] | Activity_index [16] | Activity [17] | Activity [18] | Activity [20] | other results
1 | CCC(CO)NC(=O)/C=C/c1ccccc1 (racemic) | -0.55 | -0.66 | 1.3 | 22 | 14 | 0.9 | Active | inactive | 0.8 | 0.9 | inactive | 0.8 | 24 | Non-toxic | inactive | 1.4 | 0.5 | inactive | Non-toxic | Non-toxic | –
2 | CC(C)C(CO)NC(=O)/C=C/c1ccccc1 (racemic) | -0.45 | -0.63 | 0.7 | 19 | 6 | 0.9 | Active | Active | 1 | 1 | inactive | 1 | 19 | Non-toxic | inactive | 0.6 | 0.6 | inactive | Non-toxic | Non-toxic | Activity [21]: Non-toxic; viability at 24 h, 100 µM [22]: 90%; TD50 at 0.25 h [23]: 190 mg/kg; viability at 24 h, 10 µM [24]: 95.2%; viability at 24 h, 50 µM [25]: 89.1%; viability at 24 h, 25 µM [26]: 95.7%; Activity [27]: inactive; Activity [28]: Non-toxic; Activity [29]: inactive; Activity [30]: inactive; viability at 24 h, 50 µM [31]: 93%
3 | CCC(O)CNC(=O)/C=C/c1ccccc1 (racemic) | -0.52 | -0.66 | 0.7 | 21 | 5 | 0.9 | Active | inactive | 0.8 | 0.8 | inactive | 0.9 | 20 | Non-toxic | inactive | 0.5 | 1.4 | inactive | Non-toxic | Non-toxic | Activity [21]: Non-toxic; viability at 24 h, 100 µM [22]: 89%; viability at 24 h, 10 µM [24]: 94.5%; viability at 24 h, 50 µM [25]: 89.4%; viability at 24 h, 25 µM [26]: 91.2%; Activity [28]: Non-toxic; Activity [29]: inactive; Activity [30]: inactive; viability at 24 h, 50 µM [31]: 92%

Further lines, with some results ahead:

Row | Rm [8] | Rm [19] | SMILES | Activity_index [1] | Activity [2] | Activity [3] | Activity_index [4] | Activity [5] | Activity [6] | Activity_index [7] | Activity_index [9] | Activity [10] | Activity_index [11] | Activity [12] | Activity [13] | Activity [14] | Activity_index [15] | Activity_index [16] | Activity [17] | Activity [18] | Activity [20] | other results
4 | -0.43 | -0.52 | O=C(/C=C/c1ccccc1)N[C@H]1CCCC[C@@H]1O (racemic) | 0.7 | 20 | 6 | 1 | inactive | inactive | 1 | 1 | inactive | 0.9 | 21 | Non-toxic | inactive | 0.6 | 1.4 | inactive | Non-toxic | Toxic | –
5 | -0.6 | -0.69 | CC(CO)NC(=O)/C=C/c1ccccc1 (racemic) | 0.8 | 21 | 5 | 0.9 | Active | Active | 0.8 | 0.8 | inactive | 0.9 | 20 | Non-toxic | inactive | 0.5 | 0.6 | inactive | Non-toxic | Non-toxic | Activity [21]: Non-toxic; viability at 24 h, 100 µM [22]: 89%; TD50 at 0.25 h [23]: 223 mg/kg; viability at 24 h, 10 µM [24]: 97.1%; viability at 24 h, 50 µM [25]: 95%; viability at 24 h, 25 µM [26]: 96.6%; Activity [27]: inactive; Activity [28]: Non-toxic; Activity [29]: inactive; Activity [30]: inactive; viability at 24 h, 50 µM [31]: 96%
6 | -0.48 | -0.6 | O=C(/C=C/c1ccccc1)N1CCC(O)CC1 | 0.8 | 17 | 9 | 1 | – | – | 0.9 | 0.9 | inactive | 0.9 | 19 | Non-toxic | – | 0.9 | 0.6 | inactive | Non-toxic | – | Activity [27]: inactive; Activity [28]: Non-toxic
7 | -0.58 | -0.69 | CC(O)CNC(=O)/C=C/c1ccccc1 (racemic) | 1.4 | 21 | 12 | 1.1 | Active | inactive | 0.9 | 0.8 | inactive | 1 | 22 | Non-toxic | inactive | 1.2 | 1.3 | inactive | Non-toxic | Non-toxic | Activity [21]: Non-toxic; viability at 24 h, 100 µM [22]: 85%; TD50 at 0.25 h [23]: 136 mg/kg; viability at 24 h, 10 µM [24]: 97.3%; viability at 24 h, 50 µM [25]: 92.6%; viability at 24 h, 25 µM [26]: 92.5%; Activity [27]: inactive; Activity [28]: Non-toxic; Activity [29]: inactive; Activity [30]: inactive; viability at 24 h, 50 µM [31]: 98%
